HIF activator – HIF pathway transcriptional activation. actives 0.32% (n = 300,000). AID 1910. U2OS HRE-luciferase reporter, luminescence; normalized: DMSO 0%, desferrioxamine 100%. activation, % at 7.5 µM (by protocol);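 active means mean activation of at least 10% of the iron chelator positive control signal, with at least half of replicates also reaching 10%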
NR2E3 ag-1 – agonists of human NR2E3 nuclear receptor. actives 0.35% (n = 360,000). AID 602229. CHO-S Gal4-NCOR/VP16-NR2E3 two-hybrid, luciferase. Q9Y5X4. inhibition of corepressor binding, % at 3.98 µM;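 active means inhibition above the mean of all tested compounds plus 3 SD, cut at about 70% in these data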;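 further: higher means lower luciferase signal from less NR2E3 corepressor binding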
Target sequence (Q9Y5X4 whole entry, looked up, the tested form may be a part): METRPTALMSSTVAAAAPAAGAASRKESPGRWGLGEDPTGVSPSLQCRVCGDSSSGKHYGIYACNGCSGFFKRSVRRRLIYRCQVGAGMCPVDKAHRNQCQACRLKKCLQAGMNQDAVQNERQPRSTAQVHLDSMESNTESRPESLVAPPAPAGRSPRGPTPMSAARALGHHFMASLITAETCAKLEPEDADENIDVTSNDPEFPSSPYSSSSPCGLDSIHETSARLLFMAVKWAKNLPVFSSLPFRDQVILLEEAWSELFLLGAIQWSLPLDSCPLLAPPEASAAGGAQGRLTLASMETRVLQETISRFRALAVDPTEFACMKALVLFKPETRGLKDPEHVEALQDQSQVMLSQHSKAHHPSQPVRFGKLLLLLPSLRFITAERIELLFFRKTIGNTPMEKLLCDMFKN
TROY NFkB inh – inhibitors of TROY-dependent NF-kB signaling; Q293 LMP1-TROYcd NF-kB luciferase reporter, 4 h; inhibition, % at 10 µM; actives 0.98% (n = 360,000); AID 1347056;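 active means compounds whose plate-normalised and pattern-corrected inhibition of the luciferase reporter signal at the single screening dose is 50% or more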
NR2E3 ag-2 – agonists of human nuclear receptor NR2E3. GST-NR2E3/biotin-RetCOR TR-FRET, 1536-well. inhibition of corepressor binding, % at 4.78 µM. Q9Y5X4. AID 2300. actives 0.12% (n = 320,000);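 active means percent inhibition above the cutoff of mean plus 3 SD of all tested compounds, set per screening campaign, cut at about 20% in these data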
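Test system – NR2E3–RetCOR corepressor complex · Quantity – NR2E3 fusion 1.35 nM · Buffer or medium – Tris pH 7.5 · Incubation – Compound–protein incubation for 5 h at 4 °C · Technique – TR-FRET, Eu(K)-anti-GST donor, streptavidin-D2 acceptor, ex 340, em 617/671 nm · Evaluation – percent inhibition of 671/617 nm emission ratio versus biotin and DMSO controls · Plate – 1536-well format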
EBV LMP1 NFkB – inhibitors of Epstein-Barr LMP1-induced NF-kappaB reporter. inhibition, % at 12.5 µM. LMP1-induced NF-kappaB luciferase reporter cells, luminescence. actives 0.69% (n = 350,000); in the data active means inhibition above about 41%
Numbers stand for hits; n = inactive; x = no result given; ! = a repeat was not active. Most compounds without a hit are left out; they make up all but 2% or so of the library.

SMILES	HIF activator	NR2E3 ag-1	TROY NFkB inh	NR2E3 ag-2	EBV LMP1 NFkB
Cn1ncc(Cl)c1C(=O)NC1CCCC1	n	n	n	n	53
CCOC(=O)/C(=C/C=C1\Sc2cc(C)c(C)cc2N1CC)C(C)=O	n	n	n	x	n
Cc1nn(Cc2ccc(C(=O)Nc3ccccc3C(F)(F)F)o2)c(C)c1Br	n	n	n	n	n
NC(=S)NN=Cc1nccc2c(N)cccc12	x	n	n	x	76
Cc1sc(NC(=O)c2ccccc2)c(C(c2ccccn2)N2CCN(CCO)CC2)c1C (configuration not stated)	n	n	78	n	n
O=C(Oc1c(CN2CCOCC2)cc(Cl)c2cccnc12)c1ccc(F)cc1	n	n	n	n	58
O=C(Nc1nc(-c2cccs2)c(C(=O)C(F)(F)F)s1)c1ccccc1	n	n	59.5	n	n
COC(=O)c1ccc(COc2ccccc2/C=C/C(=O)c2ccc(OCC(=O)O)cc2)cc1	n	n	n	n	68.6
CCOC(=O)c1nc(C)nc(Sc2n[nH]c(-c3cc(C(F)(F)F)cc(C(F)(F)F)c3)n2)c1C	n	n	59.0	n	n
C=CC(=O)Nc1cccc(Nc2nc(N[C@H]3CC[C@H](N(C)C)CC3)nc3c2ncn3C(C)C)c1	x	n	76.8	x	91.5
CCCCCCN1C=CC(=C2C(=O)c3ccccc3C2=O)C=C1	n	n	82	n	53
Cc1cc(C)nc(OC(C(=O)O)C(OCCc2ccccc2)(c2ccc(F)cc2)c2ccc(F)cc2)n1 (configuration not stated)	n	n	n	n	n
CCc1cccc(C)c1NC(=O)CCCN1C(=O)CN(C)C1=O	x	n	n	n	n
COc1ccc(-n2c(C)cc(C(=O)CCl)c2C)cc1	15.9	n	n	n	n
Cc1ccc(C)c(C(=O)Cn2ncc(Cl)c(Cl)c2=O)c1	n	n	n	n	n
Cc1ccc(C(=O)N/N=C/c2cccc(OC(=O)/C=C/c3ccco3)c2)cn1	n	n	n	n	n
CS(=O)(=O)c1cccc(C(=O)N(CCc2ccccc2)Cc2cccs2)c1	15.0	n	n	n	n
COc1cc(C(=O)NC(=S)N(CCC#N)Cc2cccnc2)cc(OC)c1OC	x	n	n	x	n
CCN(CC(=O)NCc1ccc(F)cc1)C(=O)COc1ccccc1[N+](=O)[O-]	x	n	n	x	n
CCC(C)[C@H](NC(=O)NCc1cccnc1)C(=O)OC (some centres not stated)	x	n	n	n	52
COc1cccc(N=Nc2ccc3ccccc3c2O)c1	n	n	58	n	n
CC(=O)c1ccc(-n2c(CCC(=O)O)ccc2-c2ccccc2)cc1	n	n	58.5	n	n
CC1Cc2ccccc2N1Cc1cccc([N+](=O)[O-])c1 (configuration not stated)	n	n	n	n	n
O=C(Cc1ccc(F)cc1)Nc1nc(-c2ccc(F)c(F)c2)cs1	n	n	75	x	n
COc1ccc(-c2csc(NC(=O)CSc3nc(SC)ns3)n2)cc1	n	n	54.1	n	n
SMILES	HIF activator	NR2E3 ag-1	TROY NFkB inh	NR2E3 ag-2	EBV LMP1 NFkB
CCCCC(Nc1ncnc2ccccc12)C(=O)O (configuration not stated)	n	n	n	n	n
COc1ccc(-c2n(Cc3ccccc3)c3ccccc3[n+]2Cc2ccccc2)cc1	n	n	50	n	n
O=C(NC1CC1)c1[nH]c(C(F)(F)F)nc1-c1ccccc1	x	n	n	x	x
O=C(Nc1ccc(N2CCN(C(=O)c3ccc(Cl)cc3)CC2)cc1)c1ccc2c(c1)OCCO2	n	n	69.5	n	n
C/C(=N\NC(=O)c1c(C)nc2ccccn12)c1ccc(O)cc1O	13	n	n	n	n
CC1CCN(Cc2nnnn2CCCC(=O)NCCc2cnn(C)c2)CC1	67.0	n	n	n	n
C[C@H](O)[C@@H]1C(=O)N2CCc3ccc(N4CCN(C)CC4)cc3[C@@H]2C[C@@H]1N(C)C(=O)c1ccc(C#N)cc1	x	n	n	x	n
CS(=O)(=O)N1CCC(Oc2cccc(C(=O)NCCCC3CCCC3)c2)CC1	n	n	n	n	n
CC(C)(C)c1ccc(Nc2n[nH]c3ccccc23)cc1	x	n	53	x	x
Cc1oc(-c2ccc(Cl)cc2)cc1C(=O)O	n	n	n	n	n
COc1ccccc1-c1nnc(SCC(=O)N2CCOCC2)o1	n	n	n	n	n
CN(C)CC(C)(C)CNS(=O)(=O)c1ccc(Cl)c(Cl)c1	n	n	52!	n	n
CC(=O)N1CCc2cc(S(=O)(=O)NCC(=O)NCc3ccc(F)cc3)ccc21	n	n	n	n	n
Clc1ccc(OCc2nn3c(-c4ccco4)nnc3s2)c(Cl)c1	n	n	69	n	n
Cc1cccc(OCC(=O)Nc2cc(S(=O)(=O)N3CCCCC3)ccc2N2CCN(C)CC2)c1	n	n	85.1	n	n
COc1ccc(S(=O)(=O)N2CCN(CC(=O)Nc3cc(OC)cc(OC)c3)CC2)cc1	n	n	n	n	79
Nn1c(SCc2ccc([N+](=O)[O-])cc2)nc2ccccc2c1=O	n	n	n	n	n
Cc1sc(-c2ccccn2)nc1OC(=O)c1ccc(Cl)cc1	n	n	58.4	n	n
COc1ccc(/C=N/Nc2ncnc3sc4c(c23)CCCC4)cc1OC	10.5	n	81.5	n	n
Cc1nc2ccc3nc(NC(=O)c4ccc5c(c4)OCCO5)sc3c2s1	n	n	n	n	n
CCOc1ccc2nc(NC(=O)CSc3nc4c(c(=O)n(C)c(=O)n4C)n3C(C)C)sc2c1	n	n	50.1	n	n
CC(C)n1ncc2c(C(=O)Nc3cccc(C#N)c3)cc(C3CC3)nc21	x	n	59	n	n
CCOC(=O)N1CCN(C(=O)C(=O)Nc2sc3c(c2C(N)=O)CC(C)(C)OC3)CC1	n	n	n	n	n
Cn1cnc([N+](=O)[O-])c1S(=O)(=O)Oc1ccccc1	x	n	n	x	n
Oc1ccc(N=Cc2ccc(-c3cccs3)s2)cc1	n	n	n	n	81.8
SMILES	HIF activator	NR2E3 ag-1	TROY NFkB inh	NR2E3 ag-2	EBV LMP1 NFkB
CCOc1ccc(Br)cc1/C(C)=N\NC1=NCCN1	n	n	n	n	80.5
CCCOC(c1ccccc1)(c1ccc(C(F)(F)F)cc1)C(Oc1nc(C)cc(C)n1)C(=O)O (configuration not stated)	n	n	n	n	42.8
COc1ccccc1N(CC(=O)N/N=C/c1c(O)ccc2ccccc12)S(C)(=O)=O	11.1	n	n	n	n
O=C(CN1C(=O)NC2(CCCCCCC2)C1=O)NCc1ccccc1Cl	x	n	n	n	n
Cc1c(N=Cc2ccc(O)c(Br)c2)cccc1[N+](=O)[O-]	n	n	n	n	47.1
COC(=O)/C=c1\sc2ncnn2c1=O	n	n	x	n	n
CCOC(=O)CC/C(C)=N\N=C1\SC(CC(=O)O)C(=O)N1c1ccccc1 (configuration not stated)	n	n	n	n	44
COC(=O)Nc1nnc(Cc2ccc(OC)cc2)s1	40	n	n	n	n
O=C(COC(=O)c1ccccc1C(=O)c1ccc(Cl)c([N+](=O)[O-])c1)NC1CCCCCC1	n	n	78.0	n	86.6
CN(C(=O)Cn1cc([N+](=O)[O-])ccc1=O)C1CCCCC1	x	n	n	n	n
O=C(CN1CCCC1)N1CCCc2ccccc21	n	n	n	n	n
CC(Sc1nnc(C2CC2)n1C1CC1)C(=O)c1ccc(F)cc1 (configuration not stated)	x	n	n	n	n

Assay outcomes as filed in PubChem.
